Experimental data reported in ChEMBL document CHEMBL3244414, “Structure-activity relationships among the O-acyl derivatives of leucomycin. Correlation of minimal inhibitory concentrations with binding to Escherichia coli ribosomes” (J Med Chem, 1977).
≈ marks a conversion by molar mass, not a printed value.

Tests used:
[1] = target: Bacterial 70S ribosome (Bacteria) (UniProt P0A7V0+P60723+P0AG67+P0A7R5+P0A7R9+P0A7S3+P0A7S9+P0AG59+P0ADZ4+P0A7T3+P0AG63+P0A7T7+P0A7U3+P0A7U7+P68679+P0A7V3+P0A7V8+P0A7W1+P02358+P02359+P0A7W7+P0A7X3+P0A7J3+P0A7J7+P0AA10+P0ADY3+P02413+P0ADY7+P0AG44+P0C018+P0A7K6+P0A7L0+P0A7L3+P0AG48+P61175+P0ADZ0+P60624+P68919+P0A7L8+P0A7M2+P0A7M6+P60422+P0AG51+P0A7N1+P0A7M9+P0A7N4+P0A7N9+P0A7P5+P0A7Q1+Q2EEQ2+P0A7Q6+P60438+P62399+P0AG55+P0A7K2); assay: (§1) Displacement of [14C]erythromycin from Escherichia coli ribosomes after 30 mins by scintillation spectrometer analysis
In short: (§2)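 NH4Cl-washed E. coli ribosomes with [14C]erythromycin A and varied competitor concentrations in 0.01 M Tris-HCl pH 7.2, 0.1 M KCl, 0.004 M MgCl2, 0.01 M NH4Cl. Incubated 30 min at 24 °C, stopped by dilution in cold Tris/KCl/MgCl2 buffer, membrane-filtered, washed three times, dried, scintillation counted. Reports the concentration giving 50% inhibition of binding.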

Bacterial 70S ribosome = assay: as §1; in short: as §2
Bacillus spizizenii = assay: Antimicrobial activity against Bacillus subtilis ATCC 6633 by agar dilution method; type: functional; details: Bacillus spizizenii, ATCC 6633; read-out: MIC
In short: (§3)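 Read-out is the minimal inhibitory concentration, found by agar dilution against the named strain.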

Klebsiella pneumoniae = assay: Antimicrobial activity against Klebsiella pneumoniae ATCC 10031 by agar dilution method; type: functional; details: Klebsiella pneumoniae, ATCC 10031; read-out: MIC; in short: as §3
Staphylococcus aureus = assay: Antimicrobial activity against Staphylococcus aureus ATCC 6538P by agar dilution method; type: functional; details: Staphylococcus aureus, ATCC 6538P; read-out: MIC; in short: as §3

Row | Compound | pK50 [1] | IC50 (Bacterial 70S ribosome) [nM] | MIC (Bacillus spizizenii) [µg/mL] | MIC (Klebsiella pneumoniae) [µg/mL] | MIC (Staphylococcus aureus) [µg/mL]
1 | CO[C@@H]1[C@@H](O[C@@H]2O[C@H](C)[C@@H](O[C@H]3C[C@@](C)(O)[C@@H](OC(=O)CC(C)C)[C@H](C)O3)[C@H](N(C)C)[C@H]2OC(=O)CCC(=O)O)[C@@H](CC=O)C[C@@H](C)[C@@H](O)/C=C/C=C/C[C@@H](C)OC(=O)C[C@H]1OC(C)=O | 5.5 | 3500 | 1.6 (≈ 1.72 µM) | 25 (≈ 26.9 µM) | 1.6 (≈ 1.72 µM)
2 | CO[C@@H]1[C@@H](O[C@@H]2O[C@H](C)[C@@H](O[C@H]3C[C@@](C)(O)[C@@H](OC(=O)CC(C)C)[C@H](C)O3)[C@H](N(C)C)[C@H]2O)[C@@H](CC=O)C[C@@H](C)[C@@H](OC(=O)CCC(=O)O)/C=C/C=C/C[C@@H](C)OC(=O)C[C@H]1OC(C)=O | 5.5 | 3400 | 3.1 (≈ 3.34 µM) | 100 (≈ 108 µM) | 3.1 (≈ 3.34 µM)
3 | CCC(=O)O[C@H]1/C=C/C=C/C[C@@H](C)OC(=O)C[C@@H](O)[C@H](OC)[C@@H](O[C@@H]2O[C@H](C)[C@@H](O[C@H]3C[C@@](C)(O)[C@@H](OC(=O)C(C)CC)[C@H](C)O3)[C@H](N(C)C)[C@H]2O)[C@@H](CC=O)C[C@H]1C (some centres undefined) | 5.8 | 1700 | 0.8 (≈ 0.95 µM) | 50 (≈ 59.4 µM) | 1.6 (≈ 1.9 µM)
4 | CO[C@@H]1[C@@H](O[C@@H]2O[C@H](C)[C@@H](O[C@H]3C[C@@](C)(O)[C@@H](OC(=O)CC(C)C)[C@H](C)O3)[C@H](N(C)C)[C@H]2O)[C@@H](CC=O)C[C@@H](C)[C@@H](OC(C)=O)/C=C/C=C/C[C@@H](C)OC(=O)C[C@H]1O | 6 | 1100 | 0.8 (≈ 0.966 µM) | 50 (≈ 60.4 µM) | 1.6 (≈ 1.93 µM)
5 | CO[C@@H]1[C@@H](O[C@@H]2O[C@H](C)[C@@H](O[C@H]3C[C@@](C)(O)[C@@H](OC(C)=O)[C@H](C)O3)[C@H](N(C)C)[C@H]2O)[C@@H](CC=O)C[C@@H](C)[C@@H](O)/C=C/C=C/C[C@@H](C)OC(=O)C[C@H]1OC(C)=O | 5.2 | 6700 | 6.3 (≈ 8.02 µM) | 100 (≈ 127 µM) | 3.1 (≈ 3.94 µM)
6 | CO[C@@H]1[C@@H](O[C@@H]2O[C@H](C)[C@@H](O[C@H]3C[C@@](C)(O)[C@@H](OC(=O)CC(C)C)[C@H](C)O3)[C@H](N(C)C)[C@H]2O)[C@@H](CC=O)C[C@@H](C)[C@@H](OC(=O)C(Cl)Cl)/C=C/C=C/C[C@@H](C)OC(=O)C[C@H]1OC(C)=O | 5.9 | 1400 | 0.8 (≈ 0.852 µM) | 50 (≈ 53.3 µM) | 1.6 (≈ 1.7 µM)
7 | CCCC(=O)O[C@H]1[C@H](C)O[C@@H](O[C@H]2[C@H](N(C)C)[C@@H](OC(C)=O)[C@H](O[C@H]3[C@@H](CC=O)C[C@@H](C)[C@@H](OC(C)=O)/C=C/C=C/C[C@@H](C)OC(=O)C[C@@H](OC(C)=O)[C@@H]3OC)O[C@@H]2C)C[C@@]1(C)O | 4.5 | 33100 | 1.6 (≈ 1.78 µM) | 100 (≈ 111 µM) | 1.6 (≈ 1.78 µM)
8 | CCC(=O)O[C@H]1[C@H](C)O[C@@H](O[C@H]2[C@H](N(C)C)[C@@H](O)[C@H](O[C@H]3[C@@H](CC=O)C[C@@H](C)[C@@H](O)/C=C/C=C/C[C@@H](C)OC(=O)C[C@@H](OC(C)=O)[C@@H]3OC)O[C@@H]2C)C[C@@]1(C)O | 5.7 | 1900 | 3.1 (≈ 3.88 µM) | 50 (≈ 62.5 µM) | 1.6 (≈ 2 µM)
9 | CO[C@H]1C(O)CC(=O)O[C@H](C)C/C=C/C=C/[C@H](OC(C)=O)[C@H](C)C[C@H](CC=O)[C@@H]1O[C@@H]1O[C@H](C)[C@@H](O[C@H]2C[C@@](C)(O)[C@@H](O)[C@H](C)O2)[C@H](N(C)C)[C@H]1O (single isomer, unassigned) | 5.6 | 2800 | 3.1 (≈ 4.17 µM) | 100 (≈ 134 µM) | 6.3 (≈ 8.47 µM)
10 | CO[C@@H]1[C@@H](O[C@@H]2O[C@H](C)[C@@H](O[C@H]3C[C@@](C)(O)[C@@H](OC(=O)CC(C)C)[C@H](C)O3)[C@H](N(C)C)[C@H]2O)[C@@H](CC=O)C[C@@H](C)[C@@H](OC(=O)C(C)C)/C=C/C=C/C[C@@H](C)OC(=O)C[C@H]1OC(C)=O | 5.7 | 2000 | 0.8 (≈ 0.891 µM) | 100 (≈ 111 µM) | 3.1 (≈ 3.45 µM)
11 | CCC(=O)O[C@H]1[C@H](O[C@H]2[C@@H](CC=O)C[C@@H](C)[C@@H](OC(=O)CC)/C=C/C=C/C[C@@H](C)OC(=O)C[C@@H](OC(C)=O)[C@@H]2OC)O[C@H](C)[C@@H](O[C@H]2C[C@@](C)(O)[C@@H](OC(=O)CC(C)C)[C@H](C)O2)[C@@H]1N(C)C |  | > 100000 | 6.3 (≈ 6.7 µM) | 100 (≈ 106 µM) | 6.3 (≈ 6.7 µM)
